Experimental findings from ChEMBL document CHEMBL3351495, “Anti-inflammatory components of Chrysanthemum indicum flowers” (Bioorg Med Chem Lett, 2015) are described below.

Active and inactive are the calls of the source. The calls are words filed in the database; no cut-off is given here.

For data set [1], the system named is RAW264.7. Kind of data set: Antiinflammatory activity in mouse RAW264.7 cells assessed as inhibition of LPS-stimulated nitric oxide production at 10 uM after 24 hrs by Griess assay. The class given is functional. To be noted: RAW264.7, 24 h. The essentials:
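Nitrite in the medium measured by Griess reaction and given as % inhibition of NO production. Celecoxib (1.0 μM) served as reference. Mean SD of at least three independent experiments, each in triplicate.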
(The Griess reaction detects nitrite, a stable product of nitric oxide.)

In data set [2] the test system is RAW264.7. Kind of data set: Cytotoxicity against mouse RAW264.7 cells at 50 uM by MTT assay. In kind it is cell-based. To be noted: raw264.7, 50 µM.
Data set [3] deals with RAW264.7. Kind of data set: Antiinflammatory activity in mouse RAW264.7 cells assessed as inhibition of LPS-stimulated TNFalpha production at 10 uM by ELISA. The class given is functional. A digest of the protocol:
(§1)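 RAW 264.7 cells were stimulated with LPS, with or without each compound at 0.4, 2.0 and 10.0 μM, and secreted TNF-α was measured. Concentrations were kept below 50 μM, the level checked by MTT for viability. Values are mean ± SD from at least three independent experiments, each run in triplicate.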
For orientation: ELISA stands for enzyme-linked immunosorbent assay.

The test system of data set [4] is RAW264.7. Put plainly: Inhibition of iNOS protein expression in LPS-stimulated mouse RAW264.7 cells by Western blot analysis. The class given is functional, cell-based. A digest of the protocol:
(§2)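 RAW 264.7 cells exposed to LPS (1 μg/ml) with or without test agent at 0.4, 2 and 10 μM. Celecoxib (1 μM) served as reference. COX-2 and iNOS protein detected by Western blot, with actin as loading control.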

Data set [5] relates to RAW264.7. Put plainly: Inhibition of COX2 protein expression in LPS-stimulated mouse RAW264.7 cells by Western blot analysis. The class given is functional, cell-based. A digest of the protocol: as §2
(In general: In western blotting, separated proteins are transferred to a membrane and probed.)

Data set [6] concerns RAW264.7. Put plainly: Antiinflammatory activity in mouse RAW264.7 cells assessed as inhibition of LPS-stimulated TNFalpha production at 0.4 to 2 uM by ELISA. The class given is functional, cell-based. A digest of the protocol:
as §1

Data set [7] relates to RAW264.7. Kind of data set: Antiinflammatory activity in mouse RAW264.7 cells assessed as inhibition of LPS-stimulated nitric oxide production at 0.4 to 10 uM after 24 hrs by Griess assay. In kind it is functional, cell-based. A digest of the protocol: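 NO made by LPS-stimulated RAW 264.7 cells was measured by Griess reaction. Each compound was screened at 0.4, 2.0 and 10.0 μM, all below the 50 μM level checked for viability by MTT. Results are mean ± SD from at least three independent experiments run in triplicate.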

The subject of data set [8] is RAW264.7. Put plainly: Antiinflammatory activity in mouse RAW264.7 cells assessed as inhibition of LPS-stimulated TNFalpha production at 2 uM by ELISA. In kind it is functional. A digest of the protocol: as §1

A word on the inhibition: it is how much of the control response was suppressed. As for `O=c1c(O)c(-c2ccc(O)c(O)c2)oc2cc(O[C@@H]3O[C@H](CO)[C@@H](O)[C@H](O)[C@H]3O)cc(O)c12` [QUERCIMERITRIN], the inhibition at 10 µM in data set [1] worked out at 36.5%; in data set [3], 13%. For the same compound, the Activity entry in data set [2] is given as “Non-toxic”. Besides, the inhibition entry in data set [4] and in data set [5] was “Dose-dependent effect” throughout. Moreover, the inhibition entry in data set [6] is “inactive”.

With `COC(=O)[C@]1(O)C[C@@H](O)[C@@H](OC(=O)/C=C/c2ccc(O)c(O)c2)[C@H](OC(=O)/C=C/c2ccc(O)c(O)c2)C1`, the Activity entry in data set [2] is listed as “Non-toxic”. Moreover, the inhibition entry in data set [7] and in data set [6] was “inactive” in each case. The inhibition at 10 µM in data set [3] turned out to be 13%.

Consider `COC(=O)[C@]1(O)C[C@@H](OC(=O)/C=C/c2ccc(O)c(O)c2)[C@@H](O)[C@H](OC(=O)/C=C/c2ccc(O)c(O)c2)C1`, for which the Activity result in data set [2] is “Non-toxic”. Besides, the inhibition result in data set [7] was “inactive”.

Turning to `O=C(/C=C/c1ccc(O)c(O)c1)O[C@@H]1C[C@@](OC(=O)/C=C/c2ccc(O)c(O)c2)(C(=O)O)C[C@@H](O)[C@@H]1O` [CYNARIN], in data set [2], the Activity result was “Non-toxic”. Also, the inhibition result in data set [7] and in data set [6] was “inactive” throughout.

With `CC[C@H](C)C(=O)OC[C@@H]1O[C@@]2(C(=O)OC)C[C@@H](O)[C@@H](O)[C@@H]1O2`, the Activity result in data set [2] is reported as “Non-toxic”. In addition, the inhibition result in data set [7] is “inactive”. Moreover, the inhibition at 10 µM in data set [3] is 22%. Moreover, in data set [8], the inhibition at 2 µM turned out to be 14.4%.

With `O=C(/C=C/c1ccc(O)c(O)c1)O[C@@H]1C[C@](O)(C(=O)O)C[C@@H](O)[C@H]1O` [CHLOROGENIC ACID], in data set [2], the Activity entry is given as “Non-toxic”. The inhibition entry in data set [7] is “inactive”. The inhibition at 10 µM in data set [3] came out at 24.7%. Further, the inhibition at 2 µM in data set [8] came to 16.1%.

`O=c1cc(-c2ccc(O)c(O)c2)oc2cc(O[C@@H]3O[C@H](CO)[C@@H](O)[C@H](O)[C@H]3O)cc(O)c12` [GALUTEOLIN]: the Activity entry in data set [2] is given as “Non-toxic”. Further, the inhibition result in data set [7] and in data set [6] was “inactive” in each case. Besides, the inhibition at 10 µM in data set [3] was 13%.

With `O=c1c(O)c(-c2ccc(O)c(O)c2)oc2cc(O)cc(O)c12` [QUERCETIN], the inhibition at 10 µM came to 46.1% in data set [1] and 13% in data set [3]. Also, in data set [2], the Activity result is reported as “Non-toxic”. Moreover, the inhibition result in data set [4] and in data set [5] was “Dose-dependent effect” in each case. In addition, the inhibition entry in data set [6] was “inactive”.

As to `OC[C@H]1O[C@@H](OCc2ccccc2)[C@H](O)[C@@H](O)[C@@H]1O`, the Activity result in data set [2] was “Non-toxic”. For the same compound, the inhibition entry in data set [7] and in data set [6] was “inactive” in each case.

With `COc1cc(CCCO)cc(OC)c1O[C@@H]1O[C@H](CO)[C@@H](O)[C@H](O)[C@H]1O` [DIHYDROSYRINGIN], the Activity result in data set [2] was “Non-toxic”. The inhibition entry in data set [7] and in data set [6] was “inactive” in each case. Further, in data set [3], the inhibition at 10 µM amounted to 13%.

For the compound `COC(=O)[C@]1(O)C[C@@H](O)[C@@H](O)[C@H](OC(=O)/C=C/c2ccc(O)c(O)c2)C1` [CHLOROGENIC ACID METHYL ESTER], the Activity result in data set [2] is “Non-toxic”. In addition, the inhibition result in data set [7] and in data set [6] was “inactive” in each case.

For the compound `COc1cc(-c2cc(=O)c3c(O)cc(O)cc3o2)cc(OC)c1O` [TRICIN], the Activity result in data set [2] is recorded as “Non-toxic”. Besides, the inhibition entry in data set [7] was “inactive”.

Regarding `COc1cc(/C=C/CO)cc(OC)c1O[C@@H]1O[C@H](CO)[C@@H](O)[C@H](O)[C@H]1O` [SYRINGIN], in data set [2], the Activity entry is on record as “Non-toxic”. The inhibition result in data set [7] and in data set [6] was “inactive” in each case. Further, the inhibition at 10 µM in data set [3] was found to be 13%.

As to `COC(=O)[C@]1(O)C[C@@H](O)[C@@H](OC(=O)/C=C/c2ccc(O)c(O)c2)[C@H](O)C1`, the Activity entry in data set [2] was “Non-toxic”. Besides, the inhibition entry in data set [7] and in data set [6] was “inactive” each time.

In the case of `O=c1cc(-c2ccc(O)cc2)oc2cc(O[C@@H]3O[C@H](CO)[C@@H](O)[C@H](O)[C@H]3O)cc(O)c12` [APIGETRIN], in data set [2], the Activity entry is “Non-toxic”. In data set [7], the inhibition entry is “inactive”.

Consider `OC[C@H]1O[C@@H](OCCc2ccccc2)[C@H](O)[C@@H](O)[C@@H]1O`, for which the Activity entry in data set [2] is given as “Non-toxic”. The inhibition entry in data set [7] and in data set [6] was “inactive” in each case. In addition, in data set [3], the inhibition at 10 µM is 13%.

With `COc1cc(-c2oc3cc(O)cc(O)c3c(=O)c2O[C@@H]2O[C@H](CO)[C@@H](O)[C@H](O)[C@H]2O)ccc1O`, the Activity result in data set [2] is on record as “Non-toxic”. Further, the inhibition result in data set [7] is “inactive”.

For `CC1=C(C/C=C\CCO[C@@H]2O[C@H](CO)[C@@H](O)[C@H](O)[C@H]2O)C(=O)CC1`, in data set [2], the Activity result is “Non-toxic”. The inhibition result in data set [7] is “inactive”. The inhibition at 10 µM in data set [3] is 23%. The inhibition at 2 µM in data set [8] is 11.8%.
